High-throughput results from PubChem BioAssay.
The list is not random: actives were taken first. Their share in the collection is about 2.2%.
S100A4 inh HTS – blocks human S100A4 binding to myosin IIA peptide. S100A4/TAMRA-MyoIIA peptide fluorescence polarization. inhibition, % at 10.7 µM. 0.14% of 360,000 active;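 active means mean inhibition of at least 70% across replicates, with every replicate also reaching that level; inconclusive means mean inhibition reaches 70% but some replicates fall short; inactive means mean inhibition below 70%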
Target sequence (P26447 whole entry, looked up): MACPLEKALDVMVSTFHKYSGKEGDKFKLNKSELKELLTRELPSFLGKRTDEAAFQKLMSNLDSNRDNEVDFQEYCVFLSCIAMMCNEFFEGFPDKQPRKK
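Test system: S100A4 monomer protein. Medium: HEPES buffer with Ca2+, pH 7.2. Reagent: fluorescent myosin IIA peptide, 5 nM. Compound dosing: single-point compound testing. Timing: 5 min between mix addition and reading. Benchmarks: DMSO neutral and TFP positive wells.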
dFosB act-1 – mouse delta FosB homodimer activation; purified delta FosB, TAMRA-CDK5 oligo fluorescence polarization; percent of positive-control signal above neutral wells; 0.99% of 340,000 active; P13346; AID 493131; activation, % at 25 µM;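 active means mean activation above about 17%, with every replicate also reaching it, limit read from the data, passing the limit was not always enough; inconclusive means only one of the two conditions met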
Target sequence (P13346 whole entry, looked up): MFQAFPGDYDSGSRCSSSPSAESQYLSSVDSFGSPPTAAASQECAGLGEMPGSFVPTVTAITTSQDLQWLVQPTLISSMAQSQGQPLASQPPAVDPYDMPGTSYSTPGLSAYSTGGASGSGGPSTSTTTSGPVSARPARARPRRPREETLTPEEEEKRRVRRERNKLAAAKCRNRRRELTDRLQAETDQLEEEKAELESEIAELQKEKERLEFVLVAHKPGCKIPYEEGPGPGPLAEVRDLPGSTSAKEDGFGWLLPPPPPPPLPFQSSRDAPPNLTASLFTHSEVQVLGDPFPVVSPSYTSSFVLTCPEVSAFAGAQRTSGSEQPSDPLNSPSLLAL
CFTR F508del cor – correctors of CFTR F508del function in bronchial epithelial cells; CFBE cells, YFP halide quenching; stimulated with forskolin plus potentiator P3; % fluorescence drop versus neutral controls; activity (quench increase), % at 7.58 µM; 0.36% of 350,000 active;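 active means mean added fluorescence quench of at least 8% versus neutral control, with both replicates also reaching 8%; inconclusive means only one of the mean or replicate conditions met; inactive means mean below 8% and not both replicates reaching 8%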;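 further: cells transiently co-express mutant CFTR-F508del with the halide-sensitive YFP; corrector assay measuring rescue of mutant channel to the surface after 24 h compound exposure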
FGF22 binding – FGF22 (human) thermal shift binding; Q9HCT0; recombinant FGF22 thermal shift, SYPRO orange fluorescence; percent of sucrose octasulfate shift, DMSO zero; activity (Tm shift, normalised), % at 9.99 µM; 1.5% of 340,000 active; AID 651658;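 active means mean Tm shift, scaled 0 neutral to 100 positive control, at about 1.3% or above, every replicate too, limit read from the data; inconclusive means no clear call, values can overlap the other calls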
dFosB act-2 – activators of mouse delta FosB homodimer DNA binding | activation, % at 24.9 µM | shares compounds with dFosB act-1 | 2,400 tested, under 10 active | purified delta FosB, TAMRA-CDK5 oligo fluorescence polarization; normalised: neutral wells 0, positive control 100;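 active means highest replicate activation at or above 34% and every replicate reaching that threshold; inconclusive means meets only one of the two criteria; inactive means meets neither criterion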;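 further: higher polarization means more probe DNA bound by delta FosB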
Hits are given with their value; n = inactive; u = inconclusive; x = no result shown.

SMILES	S100A4 inh HTS	dFosB act-1	CFTR F508del cor	FGF22 binding	dFosB act-2
Cc1cccc(C)c1NC(=O)CSc1nc(C2CC2)nc2ccccc12	n	20.3	n	n	n
COc1ccc(-c2nnc(SCc3nc4ccccc4c(=O)[nH]3)o2)cc1	n	19.0	n	n	n
COc1ccc(C(=O)Nc2nc3cc(OC)c(OC)cc3c(=O)[nH]2)cc1	x	24.5	x	x	n
CCCCNC(=O)Cn1c(=O)oc2cc(S(=O)(=O)N3CC(C)CC(C)C3)ccc21 (configuration not stated)	n	n	n	n	x
COCCSc1nnc(NC(=O)c2ccc(OC)c([N+](=O)[O-])c2)s1	n	26.3	n	n	n
COc1ccc(NC(=O)N(C)C[C@@H]2OCCCC[C@H](C)Oc3ccc(NC(=O)c4ccccc4)cc3C(=O)N([C@@H](C)CO)C[C@@H]2C)cc1	n	x	n	n	x
O=C(CCc1nc2ccccc2c(=O)[nH]1)Nc1nc(-c2cccs2)cs1	n	26	n	n	n
CC(=O)Nc1ccc(Sc2ncccc2C(=O)Nc2cc(Cl)cc(Cl)c2)cn1	n	82	n	x	n
CCN1C(=O)CS/C1=C(\C#N)S(=O)(=O)c1ccccc1	x	n	x	x	x
O=C(Nc1nccs1)c1cn(-c2ccccc2)nc1-c1ccccc1	x	n	x	x	x
Cc1cc(NC(=O)CSc2nc(CCC3CCCC3)nc3ccccc23)no1	x	47.4	x	x	n
Cc1cccc(C(=O)Nc2ccc3c(c2)C(=O)NC3=O)c1	n	n	n	n	x
O=C(CC(NC(=O)C(F)(F)F)c1ccccc1)Nc1nnc(CCc2ccccc2)s1 (configuration not stated)	n	19.0	n	n	n
COc1ccc(-c2cc(-c3cccs3)c(C#N)c(SCC(=O)NCc3ccco3)n2)cc1	x	47	x	x	n
Cc1ccc(F)cc1S(=O)(=O)N[C@H]1CCN(Cc2ccc(OC(C)C)cc2)C1	n	x	n	n	x
COc1cccc(S(=O)(=O)N[C@@H]2CC[C@@H](CC(=O)NCc3ccc(Cl)cc3)O[C@H]2CO)c1	n	x	n	n	x
COc1ccc(C(=O)NNC(=O)C(Cc2ccc(O)cc2)NC(=O)c2ccccc2NC(=O)c2ccc(OC)cc2)cc1 (configuration not stated)	x	59.7	x	x	n
CC(CCc1ccco1)NC(=O)CCc1nnc2ccc(NCc3ccc(Cl)cc3)nn12 (configuration not stated)	n	n	n	n	x
O=S(=O)(c1ccc(Br)cc1)N1CCN(c2ccc3nnc(-c4ccccc4)n3n2)CC1	n	38.4	n	n	n
CC(C)CN(C(=O)COC(=O)c1cccs1)c1c(N)n(Cc2ccccc2)c(=O)[nH]c1=O	n	x	n	n	x
COc1ccccc1CNC(=O)/C=C/c1cc2c(cc1Br)OCO2	x	45	x	x	n
COc1ccc(NC(=O)Nc2ccc3c(c2)CC(=O)N([C@@H](C)CO)C[C@@H](C)[C@@H](CN(C)C(=O)Nc2ccc(OC)cc2)O3)cc1	n	x	n	n	x
CCOc1ccc(NC(=S)NC(=O)/C=C/c2ccc(OC)c(OC)c2)c([N+](=O)[O-])c1	x	24.5	x	x	n
O=C(NNC(=O)c1c(O)c2ccccc2[nH]c1=O)c1ccccc1	n	83	n	n	n
CCC(=O)N1CC2(C1)[C@H](c1ccccc1)[C@@H](CO)N2Cc1cccc(Cl)c1	n	x	n	n	x
SMILES	S100A4 inh HTS	dFosB act-1	CFTR F508del cor	FGF22 binding	dFosB act-2
C[C@@H](NC(=O)[C@H]1[C@H](CO)[C@H]2Cn3c(cccc3=O)[C@@H]1N2C(=O)C1CCCC1)c1ccccc1	n	x	n	n	x
COc1ccc(Nc2nc(NCCCN3CCOCC3)nc(N)c2[N+](=O)[O-])cc1	n	n	n	n	x
CC(C)C(=O)NNC(=O)c1c(O)c2ccccc2[nH]c1=O	n	n	n	n	x
O=C(Nc1nnc(-c2cccs2)s1)c1cccc(F)c1	n	36.1	n	n	n
COc1ccc(S(=O)(=O)Nc2ccc3c(c2)C(=O)N([C@H](C)CO)C[C@H](C)[C@@H](CN(C)C(=O)Nc2ccc4c(c2)OCO4)OCCCC[C@@H](C)O3)cc1	n	x	n	n	x
Cc1cccc(N2CCN(C(=O)c3ccc4nc(-c5ccco5)c(-c5ccco5)nc4c3)CC2C)c1 (configuration not stated)	x	n	x	x	x
Cc1cc(C(=O)CSc2nnc(NCc3ccccc3)s2)c(C)n1C	x	n	x	x	x
